Test [1] can be described thus: HUVEC growth inhibition – cell-based, human, primary screen (AID 575;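 active = viability at or below 30% in both replicate assays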;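 note: 100% = median of untreated cell wells with 0.1% DMSO on each plate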). Particulars: HUVEC proliferation, CellTiter-Glo luminescence, 72 h; at 10 µM; stronger effect = lower value. The method, boiled down: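 Test system: primary human umbilical vein endothelial cells; medium: endothelial basal medium with 2% FBS plus growth supplements; dosing: 10 µM compound only; times: 72 h treatment at 37 °C; signal: CTG luminescence; read-out: % viability relative to median vehicle-well signal on each plate; control set: vehicle and MePR control wells; plate: 384-well, collagen-coated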
A general note: In ATP-based viability assays light output follows the ATP content of the culture.

Test [2] can be described thus: H69AR cell proliferation blockers – human, duplicate replicates, primary screen (AID 580;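 active = viability at or under a set limit in both replicates, limit being median viability minus 3 SD, cut at about 48% in these data, passing the limit was not always enough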;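 note: 100% = mean luminescence of untreated wells and 0% = no signal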). Conditions: H69AR lung tumor cells viability, ATP luminescence, 72 h; at 10 µM; stronger effect = lower value.
Test [3] can be described thus: MRP1 drug-resistance reversers in H69AR cells – cell-based, doxorubicin co-treatment, pilot screen (AID 601;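 active = viability loss from added drug above about 55%, and viability with drug at most 40%, in both replicates, limit read from the data, passing the limit was not always enough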). Particulars: CellTiter-Glo, 72 h, at 10 µM; for differential viability (reversal): stronger effect = higher value.
Test [4] can be described thus: yeast transport mutant growth inhibition pilot in 384-well plates, post-Golgi transport modulator project (AID 636; in the data active = inhibition above about 31%). Conditions: absorbance 615 nm, about 18 h, stronger effect = higher value.
A short description of test [5]: growth suppression of yeast trafficking mutant, preliminary HTS, modulators of trafficking downstream of Golgi apparatus project, 1536-format plate, OD 615 nm (AID 637). Conditions: yeast transport mutant growth, absorbance 615 nm, 18 h; stronger effect = higher value.
The mark [6] stands for this setting: H69AR cells + 2 uM doxorubicin, measured here: viability with 2 uM doxorubicin, stronger effect = lower value.
Where [7] appears, read: H69AR cells, compound alone cytotoxicity.

Molecules are shown by their SMILES. The source made the active and inactive calls. Cut-off read from the data, not from the text of the source, unless noted: active = inhibition above about 30%; inactive = the rest.

As for `CCCCOc1ccc(C(=O)Nc2ccc(N3CCN(C(=O)C(C)C)CC3)cc2)cc1`, the viability (as a rule, a read-out of living cells in per cent, often relative to untreated cells) in test [1] is 79.3% (inactive); in test [2] it was 75% (inactive); in test [3] (setting [6]), 81.7%; in test [3] (setting [7]), 75%. For the same molecule, the differential viability (reversal) in test [3] (H69AR cells + 2 uM doxorubicin) is -6.69% (inactive). Also, the figures for the inhibition in test [4] and in test [5] were -3.55% (inactive) and 2.22% (inactive), respectively.
For `CCCCn1c(NC(=O)CC)c(C#N)c2nc3ccccc3nc21`, the viability in test [1] is 77.4% (inactive); in test [2], 81.9% (inactive); in test [3] (setting [6]) it was 79.8%; in test [3] (setting [7]) it was 81.9%. Further, in test [3] (H69AR cells + 2 uM doxorubicin), the differential viability (reversal) was 2.13% (inactive). Further, the inhibition (commonly the drop in the measured response relative to a control, in per cent) in test [4] was -6.67% (inactive); in test [5] it was -2.38% (inactive).
In the case of `O=C1CNCc2[nH]c3ccccc3c2N1c1ccccc1`, the viability in test [1] was 94.2% (inactive); in test [2] it was 94.8% (inactive); in test [3] (setting [6]), 96%; in test [3] (setting [7]), 94.8%. Further, the differential viability (reversal) in test [3] (H69AR cells + 2 uM doxorubicin) is -1.22% (inactive). Also, the inhibition in test [4] is -3.95% (inactive); in test [5], 1.27% (inactive).
Turning to `Cc1nc2cc(CO)ccc2n1C`, the viability in test [1] was 93.1% (inactive); in test [2] it was 98.1% (inactive); in test [3] (setting [6]) it was 89%; in test [3] (setting [7]), 98.1%. Also, the differential viability (reversal) in test [3] (H69AR cells + 2 uM doxorubicin) was 9.13% (inactive). For the same molecule, the values for the inhibition in test [4] and in test [5] were -5.97% (inactive) and -1.9% (inactive), respectively.
With `CC(C)Cc1nnc(NC(=O)CCC(=O)N2CCOCC2)s1`, the viability in test [1] was 91.5% (inactive); in test [2], 96.2% (inactive); in test [3] (setting [6]), 95.9%; in test [3] (setting [7]), 96.2%. Further, the differential viability (reversal) in test [3] (H69AR cells + 2 uM doxorubicin) was 0.305% (inactive). The figures for the inhibition in test [4] and in test [5] were -4.8% (inactive) and 0.63% (inactive), respectively.
For `CC(=O)Nc1cccc(NC(=O)CSc2nnnn2C)c1`, the viability in test [1] is 115% (inactive); in test [2], 106% (inactive); in test [3] (setting [6]) it was 95.9%; in test [3] (setting [7]) it was 106%. Also, the differential viability (reversal) in test [3] (H69AR cells + 2 uM doxorubicin) is 10.2% (inactive). Also, the inhibition in test [4] was -5.39% (inactive); in test [5], 0.95% (inactive).
`CCS(=O)(=O)N1CCC(C(=O)NCc2cccs2)CC1`: the viability was 87.2% (inactive) in test [1], 99.3% (inactive) in test [2], 89.6% in test [3] (setting [6]) and 99.3% in test [3] (setting [7]). Moreover, the differential viability (reversal) in test [3] (H69AR cells + 2 uM doxorubicin) was 9.73% (inactive). In addition, the inhibition in test [4] is -1.04% (inactive); in test [5], -3.02% (inactive).
As to `Cc1ccc(-c2[nH]nc3c2C(c2ccoc2)C(C#N)=C(N)O3)cc1C` (configuration not stated), the viability in test [1] was 90.2% (inactive); in test [2], 86.7% (inactive); in test [3] (setting [6]), 86%; in test [3] (setting [7]) it was 86.7%. Besides, in test [3] (H69AR cells + 2 uM doxorubicin), the differential viability (reversal) is 0.74% (inactive). For the same molecule, the inhibition in test [4] was -1.45% (inactive); in test [5], -1.27% (inactive).
Turning to `CCOC(=O)C1CCCN(c2nc3ccccc3nc2C(C#N)C(=O)NCc2ccccc2)C1` (configuration not stated), the viability in test [1] is 80.6% (inactive); in test [2] it was 86.2% (inactive); in test [3] (setting [6]), 85.8%; in test [3] (setting [7]), 86.2%. The differential viability (reversal) in test [3] (H69AR cells + 2 uM doxorubicin) is 0.385% (inactive). The inhibition in test [4] is -3.95% (inactive); in test [5], -1.27% (inactive).
In the case of `COc1cc2c(cc1NCc1ccccn1)oc1ccccc12`, the viability is 78% (inactive) in test [1], 83.8% (inactive) in test [2], 94.1% in test [3] (setting [6]) and 83.8% in test [3] (setting [7]). For the same molecule, in test [3] (H69AR cells + 2 uM doxorubicin), the differential viability (reversal) was -10.3% (inactive). Besides, the inhibition in test [4] was -4.13% (inactive); in test [5] it was 5.08% (inactive).
Take `O=C(O)C1CSC2c3ccccc3C(=O)N12` (configuration not stated): the viability in test [1] was 104% (inactive); in test [2] it was 103% (inactive); in test [3] (setting [6]) it was 87.6%; in test [3] (setting [7]) it was 103%. Also, the differential viability (reversal) in test [3] (H69AR cells + 2 uM doxorubicin) is 15.4% (inactive). Besides, the results for the inhibition in test [4] and in test [5] were -1.04% (inactive) and 3.81% (inactive), respectively.
Turning to `COc1ccc(-c2nnc(-c3ccc(N)cc3)o2)cc1`, the viability in test [1] was 95.9% (inactive); in test [2] it was 88.3% (inactive); in test [3] (setting [6]) it was 91.1%; in test [3] (setting [7]), 88.3%. The differential viability (reversal) in test [3] (H69AR cells + 2 uM doxorubicin) was -2.75% (inactive). The inhibition in test [4] was -4.13% (inactive); in test [5], 3.81% (inactive).
For the molecule `COc1ccc(NC(=O)CSc2nnc(-c3ccncc3)n2CC2CCCO2)c(OC)c1` (configuration not stated), the viability in test [1] is 89.2% (inactive); in test [2] it was 104% (inactive); in test [3] (setting [6]), 97.7%; in test [3] (setting [7]), 104%. For the same molecule, the differential viability (reversal) in test [3] (H69AR cells + 2 uM doxorubicin) was 5.88% (inactive). Further, the results for the inhibition in test [4] and in test [5] were -6.36% (inactive) and 4.13% (inactive), respectively.
For `C1=CC2CC1CC2CN1CCN(c2ccccc2)CC1` (configuration not stated), the viability was 97.7% (inactive) in test [1], 91.8% (inactive) in test [2], 94.8% in test [3] (setting [6]) and 91.8% in test [3] (setting [7]). Besides, in test [3] (H69AR cells + 2 uM doxorubicin), the differential viability (reversal) is -2.94% (inactive). The inhibition is 1.45% (inactive) in test [4] and -1.27% (inactive) in test [5].
`Cc1ccccc1CN1CCN(CC(=O)NCc2ccco2)C1=O`: the viability in test [1] was 101% (inactive); in test [2], 83% (inactive); in test [3] (setting [6]) it was 83.7%; in test [3] (setting [7]) it was 83%. In addition, the differential viability (reversal) in test [3] (H69AR cells + 2 uM doxorubicin) is -0.72% (inactive). The inhibition is -1.17% (inactive) in test [4] and 4.92% (inactive) in test [5].
Consider `CCCn1cc(C(CC(=O)O)C(=O)O)c2ccccc21` (configuration not stated), for which the viability in test [1] was 92.8% (inactive); in test [2], 89.1% (inactive); in test [3] (setting [6]), 93%; in test [3] (setting [7]), 89.1%. Moreover, in test [3] (H69AR cells + 2 uM doxorubicin), the differential viability (reversal) is -3.86% (inactive). Moreover, the inhibition in test [4] is -7.33% (inactive); in test [5], 5.24% (inactive).
Consider `CN1CCCc2cc(C#N)c(=O)[nH]c21`, for which the viability was 99.7% (inactive) in test [1], 107% (inactive) in test [2], 99.3% in test [3] (setting [6]) and 107% in test [3] (setting [7]). In addition, in test [3] (H69AR cells + 2 uM doxorubicin), the differential viability (reversal) was 8.18% (inactive). For the same molecule, the inhibition in test [4] is -5.71% (inactive); in test [5] it was -2.38% (inactive).
`Cc1c(NC(=O)C2CCCNC2=O)c(=O)n(-c2ccccc2)n1C` (configuration not stated): the viability was 107% (inactive) in test [1], 107% (inactive) in test [2], 107% in test [3] (setting [6]) and 107% in test [3] (setting [7]). The differential viability (reversal) in test [3] (H69AR cells + 2 uM doxorubicin) is -0.405% (inactive). Also, the inhibition in test [4] was -2.24% (inactive); in test [5], 3.33% (inactive).
For the molecule `CCCn1nc(CC(=O)O)c2ccccc2c1=O`, the viability was 98.2% (inactive) in test [1], 103% (inactive) in test [2], 94.7% in test [3] (setting [6]) and 103% in test [3] (setting [7]). Moreover, the differential viability (reversal) in test [3] (H69AR cells + 2 uM doxorubicin) is 8.11% (inactive). Besides, the inhibition in test [4] was -6.27% (inactive); in test [5], -3.02% (inactive).
For the molecule `COc1cccc(C(=O)Nc2cnc(NC(=O)c3ccco3)cc2C)c1`, the viability was 103% (inactive) in test [1], 86.6% (inactive) in test [2], 78.1% in test [3] (setting [6]) and 86.6% in test [3] (setting [7]). In addition, in test [3] (H69AR cells + 2 uM doxorubicin), the differential viability (reversal) was 8.55% (inactive). For the same molecule, the inhibition in test [4] was -2.21% (inactive); in test [5], -4.44% (inactive).
With `CCOC(=O)Cc1csc(NC(=O)CSc2nnc(C)n2C)n1`, the viability in test [1] was 108% (inactive); in test [2], 95.2% (inactive); in test [3] (setting [6]), 89.4%; in test [3] (setting [7]), 95.2%. For the same molecule, the differential viability (reversal) in test [3] (H69AR cells + 2 uM doxorubicin) was 5.79% (inactive). The inhibition in test [4] was 6.27% (inactive); in test [5], -5.4% (inactive).

(Values after PubChem BioAssay.)
